Calls of active or inactive are those of the source. No cut-off for these calls is given here.
Assays:
[1] = target: Histone-lysine N-methyltransferase EZH2 (Homo sapiens, UniProt Q15910); test: Inhibition of EZH2 in human KARPAS422 cells assessed as reduction in H3K27me3 level after 72 hrs by ELISA
[2] = Intrinsic clearance in human liver microsomes assessed per mg protein at 1 uM preincubated for 10 mins followed by NADPH addition measured after 45 mins by LC-MS/MS analysis; type: ADME, microsome; conditions: liver microsomes, read-out: CLH
Summary of the method: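 Test compound (1 μM) with pooled liver microsomes (0.8 mg/mL protein) in 100 mM potassium phosphate pH 7.4, 10 min preincubation, started with 2 mM NADPH, 45 min at 37 °C, in triplicate. Samples quenched with cold methanol containing buspirone internal standard, analysed by LC−MS/MS. CLint derived from t1/2 of parent loss (log-linear slope).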

Mus musculus = test: Time at which free plasma concentration stays below antiproliferative KARPAS422 cells IC90 level in mouse xenografted with human KARPAS422 cells at 100 mg/kg, po bid
[3] = Clearance in mouse hepatocytes assessed per million cells; type: ADME, cell-based, Hepatocyte; conditions: read-out: CLH
Cytochrome P450 1A2 = target: T1, Cytochrome P450 1A2 (Homo sapiens, UniProt P05177); test: Inhibition of CYP1A2 (unknown origin); type: ADME
T1 sequence (P05177 whole entry): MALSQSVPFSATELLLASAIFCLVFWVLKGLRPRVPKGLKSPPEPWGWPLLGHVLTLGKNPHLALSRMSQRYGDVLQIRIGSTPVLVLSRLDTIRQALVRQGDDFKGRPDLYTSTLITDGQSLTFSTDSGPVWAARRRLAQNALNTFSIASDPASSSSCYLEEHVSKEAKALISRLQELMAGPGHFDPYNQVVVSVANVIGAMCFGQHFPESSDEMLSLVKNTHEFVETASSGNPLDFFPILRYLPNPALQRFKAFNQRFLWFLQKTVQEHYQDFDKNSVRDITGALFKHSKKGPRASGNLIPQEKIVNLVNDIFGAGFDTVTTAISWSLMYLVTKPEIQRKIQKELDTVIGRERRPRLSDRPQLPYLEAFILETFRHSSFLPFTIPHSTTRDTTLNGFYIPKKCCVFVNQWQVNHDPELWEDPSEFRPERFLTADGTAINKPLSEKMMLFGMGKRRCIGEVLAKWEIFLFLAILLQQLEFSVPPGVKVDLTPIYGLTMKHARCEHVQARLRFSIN

Cytochrome P450 2C9 = Cytochrome P450 2C9 (Homo sapiens, UniProt P11712); test: Inhibition of CYP2C9 (unknown origin); type: ADME
Cytochrome P450 2C9, sequence (P11712 whole entry): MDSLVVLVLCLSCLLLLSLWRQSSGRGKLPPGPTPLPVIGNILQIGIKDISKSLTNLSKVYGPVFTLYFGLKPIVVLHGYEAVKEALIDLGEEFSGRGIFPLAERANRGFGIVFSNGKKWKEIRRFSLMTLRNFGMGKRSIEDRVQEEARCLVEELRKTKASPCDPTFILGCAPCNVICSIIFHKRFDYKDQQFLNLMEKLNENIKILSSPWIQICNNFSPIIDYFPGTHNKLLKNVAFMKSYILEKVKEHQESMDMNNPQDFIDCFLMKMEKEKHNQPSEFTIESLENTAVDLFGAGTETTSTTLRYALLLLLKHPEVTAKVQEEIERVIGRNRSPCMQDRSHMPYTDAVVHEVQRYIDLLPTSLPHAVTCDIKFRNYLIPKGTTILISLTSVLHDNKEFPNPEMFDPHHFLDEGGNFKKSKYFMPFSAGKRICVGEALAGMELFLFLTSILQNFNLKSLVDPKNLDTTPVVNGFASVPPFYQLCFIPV

Cytochrome P450 2C19 = Cytochrome P450 2C19 (Homo sapiens, UniProt P33261); test: Inhibition of CYP2C19 (unknown origin); type: ADME
Cytochrome P450 2C19, sequence (P33261 whole entry): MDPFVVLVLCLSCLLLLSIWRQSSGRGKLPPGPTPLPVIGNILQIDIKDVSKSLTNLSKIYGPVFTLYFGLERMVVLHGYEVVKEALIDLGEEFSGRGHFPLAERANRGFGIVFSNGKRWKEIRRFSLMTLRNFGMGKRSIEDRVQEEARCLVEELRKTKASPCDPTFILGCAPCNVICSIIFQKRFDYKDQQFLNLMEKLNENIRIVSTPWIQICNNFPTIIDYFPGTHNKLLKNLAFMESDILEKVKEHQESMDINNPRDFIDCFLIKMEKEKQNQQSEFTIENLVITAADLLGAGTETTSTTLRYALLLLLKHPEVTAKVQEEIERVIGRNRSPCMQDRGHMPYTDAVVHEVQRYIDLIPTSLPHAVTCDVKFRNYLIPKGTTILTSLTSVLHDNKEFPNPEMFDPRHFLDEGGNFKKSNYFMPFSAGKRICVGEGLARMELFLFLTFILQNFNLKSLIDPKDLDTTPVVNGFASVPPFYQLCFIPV

Cytochrome P450 3A4 = Cytochrome P450 3A4 (Homo sapiens, UniProt P08684); test: Inhibition of CYP3A4 (unknown origin); type: ADME
Cytochrome P450 3A4, sequence (P08684 whole entry): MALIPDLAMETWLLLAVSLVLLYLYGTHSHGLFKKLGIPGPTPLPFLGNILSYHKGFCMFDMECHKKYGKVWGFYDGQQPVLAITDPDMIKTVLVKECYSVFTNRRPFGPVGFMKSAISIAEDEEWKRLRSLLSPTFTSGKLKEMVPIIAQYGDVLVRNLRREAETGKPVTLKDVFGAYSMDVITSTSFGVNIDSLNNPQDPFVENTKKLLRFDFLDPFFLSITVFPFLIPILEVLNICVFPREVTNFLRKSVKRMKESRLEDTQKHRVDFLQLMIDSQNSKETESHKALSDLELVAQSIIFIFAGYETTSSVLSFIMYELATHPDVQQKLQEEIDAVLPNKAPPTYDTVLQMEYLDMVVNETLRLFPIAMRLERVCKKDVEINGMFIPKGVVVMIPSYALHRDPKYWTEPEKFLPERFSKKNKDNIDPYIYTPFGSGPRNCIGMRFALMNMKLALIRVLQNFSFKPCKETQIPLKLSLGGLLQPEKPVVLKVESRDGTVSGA

[4] = target: Voltage-gated inwardly rectifying potassium channel KCNH2 (Homo sapiens, UniProt Q12809); test: Inhibition of human ERG
Voltage-gated inwardly rectifying potassium channel KCNH2, sequence (Q12809 whole entry): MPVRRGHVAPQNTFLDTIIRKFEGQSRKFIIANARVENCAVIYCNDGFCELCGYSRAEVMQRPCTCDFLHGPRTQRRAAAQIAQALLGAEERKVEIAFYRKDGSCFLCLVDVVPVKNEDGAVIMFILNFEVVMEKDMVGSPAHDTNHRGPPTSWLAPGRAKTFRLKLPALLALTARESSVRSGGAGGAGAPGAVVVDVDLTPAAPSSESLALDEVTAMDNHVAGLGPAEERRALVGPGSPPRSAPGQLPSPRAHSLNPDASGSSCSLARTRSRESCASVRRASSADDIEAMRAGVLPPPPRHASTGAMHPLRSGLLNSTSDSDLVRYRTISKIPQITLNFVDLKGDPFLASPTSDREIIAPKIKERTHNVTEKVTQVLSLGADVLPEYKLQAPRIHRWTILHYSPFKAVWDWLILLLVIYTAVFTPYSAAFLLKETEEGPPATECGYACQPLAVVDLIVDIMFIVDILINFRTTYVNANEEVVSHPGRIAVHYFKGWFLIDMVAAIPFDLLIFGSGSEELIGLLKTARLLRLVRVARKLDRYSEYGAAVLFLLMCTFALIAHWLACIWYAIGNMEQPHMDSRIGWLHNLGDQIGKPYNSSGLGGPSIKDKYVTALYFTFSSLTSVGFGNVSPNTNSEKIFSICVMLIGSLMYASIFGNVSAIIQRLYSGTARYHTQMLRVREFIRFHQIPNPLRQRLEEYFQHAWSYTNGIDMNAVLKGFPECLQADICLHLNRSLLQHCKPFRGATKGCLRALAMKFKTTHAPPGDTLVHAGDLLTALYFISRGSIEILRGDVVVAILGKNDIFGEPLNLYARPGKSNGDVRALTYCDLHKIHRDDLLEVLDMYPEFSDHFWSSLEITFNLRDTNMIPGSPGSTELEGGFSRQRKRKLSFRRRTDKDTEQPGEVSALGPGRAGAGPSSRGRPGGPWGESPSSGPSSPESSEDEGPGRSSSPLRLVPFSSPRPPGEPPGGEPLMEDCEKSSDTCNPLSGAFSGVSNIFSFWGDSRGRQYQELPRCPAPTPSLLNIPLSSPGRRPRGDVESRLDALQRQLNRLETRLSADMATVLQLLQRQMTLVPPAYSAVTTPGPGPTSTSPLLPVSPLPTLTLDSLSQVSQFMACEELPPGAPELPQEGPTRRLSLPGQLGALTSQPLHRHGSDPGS

KARPAS-422 = test: Antitumor activity against human KARPAS422 cells harboring EZH2 Y641N mutant xenografted in mouse assessed as tumor regression at 100 mg/kg, sc qd measured 40 days post treatment termination on day 31

Histone-lysine N-methyltransferase EZH2, sequence (Q15910 whole entry): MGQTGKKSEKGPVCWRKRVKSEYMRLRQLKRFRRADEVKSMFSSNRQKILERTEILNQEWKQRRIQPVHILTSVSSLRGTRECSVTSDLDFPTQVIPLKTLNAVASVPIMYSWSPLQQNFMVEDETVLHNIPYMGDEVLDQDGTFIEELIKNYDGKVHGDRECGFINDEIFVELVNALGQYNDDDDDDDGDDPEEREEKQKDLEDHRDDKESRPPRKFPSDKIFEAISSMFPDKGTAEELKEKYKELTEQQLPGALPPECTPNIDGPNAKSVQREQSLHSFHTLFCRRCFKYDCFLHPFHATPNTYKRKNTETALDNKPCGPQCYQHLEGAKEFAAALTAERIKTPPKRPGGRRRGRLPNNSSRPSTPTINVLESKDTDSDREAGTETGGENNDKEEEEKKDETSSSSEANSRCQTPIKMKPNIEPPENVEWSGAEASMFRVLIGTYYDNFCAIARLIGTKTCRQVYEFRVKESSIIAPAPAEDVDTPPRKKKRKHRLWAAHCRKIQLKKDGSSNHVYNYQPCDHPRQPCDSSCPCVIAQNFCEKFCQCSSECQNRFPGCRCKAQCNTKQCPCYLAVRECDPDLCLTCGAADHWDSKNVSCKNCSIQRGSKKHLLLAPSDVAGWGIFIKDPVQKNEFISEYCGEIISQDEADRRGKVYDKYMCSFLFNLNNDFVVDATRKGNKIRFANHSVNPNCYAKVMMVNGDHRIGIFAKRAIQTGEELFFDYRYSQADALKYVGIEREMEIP

SMILES: COc1cc(C)[nH]c(=O)c1CN1CCc2c(Cl)cc([C@H](OC)C3COC3)c(Cl)c2C1=O [MEVROMETOSTAT]
- IC50 [1]: 0.004 µM
- microsomal CLint at 1 µM [2]: 39 µL/min/mg
- Time (Mus musculus): 7 to 24 h
- hepatocyte CLint [3]: 60.1 µL/min/1e6 cells
- IC50 (Cytochrome P450 1A2): > 30 µM
- IC50 (Cytochrome P450 2C9): > 30 µM
- IC50 (Cytochrome P450 2C19): > 30 µM
- IC50 (Cytochrome P450 3A4): > 30 µM
- IC50 [4]: > 100 µM
- Activity (KARPAS-422): Active

Reference: ChEMBL document CHEMBL4024771, “Optimization of Orally Bioavailable Enhancer of Zeste Homolog 2 (EZH2) Inhibitors Using Ligand and Property-Based Design Strategies: Identification of Development Candidate …” (J Med Chem, 2018)
